From PubChem
hERG protect = hERG (human) protection from proarrhythmic block; Q12809; CHO-hERG, FluxOR thallium flux, dofetilide IC70 present; activation (rescue from dofetilide block), less the hit threshold, % at 10 µM; hit rate 0.51% among 310,000; AID 1511;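 active = activation above the mean of controls blocked by dofetilide plus 5 SD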;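 note: thallium influx through hERG after potassium depolarization seen as dye fluorescence rise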
KCNQ1 inh = inhibitors of human KCNQ1 potassium channel; B-score at 10 µM; P51787; hit rate 1.3% among 310,000; AID 2642; CHO-K1 KCNQ1, FluxOR thallium flux fluorescence; stronger effect = higher value;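 active = compounds whose thallium flux B-score, printed positive for inhibition, exceeds three library SD while starting fluorescence stays within three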;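 note: channel opened by potassium depolarization with thallium stimulus after 20 min compound exposure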
KCNQ1 act = human KCNQ1 channel potentiation or activation. P51787. B-score at 10 µM. hit rate 0.35% among 310,000. AID 2648. CHO-K1 KCNQ1, thallium flux FluxOR fluorescence; stronger effect = higher value;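 active = fluorescence ratio B-score, a plate-corrected score, at least three library SD, with initial intensity B-score within 5 SD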
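System: CHO-K1 cells stably expressing KCNQ1 / Medium: assay buffer for compound exposure, DMSO matched across wells / Reagent: thallium- and potassium-containing depolarizing buffer / Compound: one concentration, matched DMSO / Incubation: 20 min compound pretreatment at room temperature / Measured by: kinetic FluxOR fluorescence, 10 s baseline plus 110 s post-stimulus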
KCC2 mod = modulators of human KCC2 chloride dependent transport | KCC2 cells, thallium flux FluoZin-2 fluorescence | hit rate 2.2% among 190,000 | B-score of Tl+ flux slope (higher = more flux/activation; lower = inhibition) at 10 µM | Q9H2X9;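 active = thallium flux slope and its plate-corrected score both differing from the plate sample mean at a set confidence after two filtering rounds, in either direction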;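 note: slope of fluorescence scaled to starting intensity during 10 to 20 s after thallium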
KCNK9 inh = human KCNK9 channel inhibition; HEK293 KCNK9, FluxOR thallium flux fluorescence; stronger effect = lower value; B-score at 10 µM; hit rate 1.2% among 310,000; AID 488922;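 active = ratio B-score over 3 SD below the library mean, with starting fluorescence within 5 SD of its mean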;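 note: negative B-score means less thallium flux so channel inhibition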
Target sequence (Q9NPC2 whole entry, looked up): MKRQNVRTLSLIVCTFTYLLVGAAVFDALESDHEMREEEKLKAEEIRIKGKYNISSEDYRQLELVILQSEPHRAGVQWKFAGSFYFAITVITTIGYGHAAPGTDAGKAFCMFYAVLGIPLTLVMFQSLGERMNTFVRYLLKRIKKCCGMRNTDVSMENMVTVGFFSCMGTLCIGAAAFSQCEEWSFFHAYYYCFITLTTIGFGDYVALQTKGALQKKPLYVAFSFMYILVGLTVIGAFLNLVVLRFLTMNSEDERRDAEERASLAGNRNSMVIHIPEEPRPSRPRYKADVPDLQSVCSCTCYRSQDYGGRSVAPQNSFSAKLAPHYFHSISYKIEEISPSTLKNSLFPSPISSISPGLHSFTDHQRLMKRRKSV
KCNK3 inh = human KCNK3 channel inhibition, primary screen. B-score at 10 µM. O14649. CHO-KCNK3 thallium flux, FluxOR fluorescence; stronger effect = lower value. AID 602410. hit rate 0.84% among 340,000;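 active = B-score under library mean minus 4 SD, starting fluorescence ratio at most library mean plus 5 SD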;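 note: more negative B-score means stronger inhibition of thallium flux through KCNK3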
Target sequence (O14649 whole entry, looked up): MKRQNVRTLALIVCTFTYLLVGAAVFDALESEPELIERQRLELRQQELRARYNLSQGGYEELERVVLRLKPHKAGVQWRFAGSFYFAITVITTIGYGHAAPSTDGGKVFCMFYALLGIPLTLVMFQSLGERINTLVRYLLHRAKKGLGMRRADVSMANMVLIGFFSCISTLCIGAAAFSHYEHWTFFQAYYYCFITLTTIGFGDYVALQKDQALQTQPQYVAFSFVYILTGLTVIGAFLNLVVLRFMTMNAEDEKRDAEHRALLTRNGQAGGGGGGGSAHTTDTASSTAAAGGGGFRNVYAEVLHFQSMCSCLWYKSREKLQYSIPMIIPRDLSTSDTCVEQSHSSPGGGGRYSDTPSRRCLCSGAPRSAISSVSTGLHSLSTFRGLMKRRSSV
KCNK9 inh conf = confirmation of human KCNK9 potassium channel inhibitors; shares compounds with KCNK9 inh; HEK293 KCNK9 cells, FluxOR thallium flux fluorescence; inhibition, % at 10 µM; hit rate 43% among 4,900;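 active = thallium signal inhibited by more than 5 SD of the compound-free buffer control wells, on both duplicate plates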
Kir2-1 spec = selectivity of KCNK9 modulators against mouse Kir2.1. shares compounds with KCNK9 inh. Kir2.1 cells, FluxOR thallium flux fluorescence. inhibition, % at 10 µM. hit rate 4% among 4,900. AID 492993;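 active = thallium signal drop more than 5 SD beyond the mean of the no-compound control wells, seen in both duplicate plates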;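 note: signal is fluorescence rise after thallium addition divided by baseline fluorescence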
KCNK9 uninduced = non-induced cell nonspecific activity of KCNK9 modulators; shares compounds with KCNK9 inh; non-induced KCNK9-HEK293, FluxOR thallium flux; inhibition, % at 10 µM; hit rate 40% among 4,900;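 active = thallium signal drop beyond 5 SD of the untreated control mean, on both duplicate plates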
KCNK3 inh conf = human KCNK3 channel inhibition, confirmation assay; shares compounds with KCNK3 inh; CHO-KCNK3 thallium flux, FluxOR fluorescence; 0% buffer, 100% carvedilol maximal block; ratio percent of control, % at 10 µM; hit rate 99% among 2,400; AID 651638;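 active = ratio percent of control, averaged over triplicates, above buffer control mean plus 5 SD, cut at about 64% in these data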;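 note: ratio is the fluorescence rise from min to max over baseline after thallium stimulus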
KCNK3 uninduced = activity in cells without induced KCNK3 expression | shares compounds with KCNK3 inh | thallium flux ratio (lower = more inhibition) at 10 µM | non-induced KCNK3 parental cells, FluxOR thallium flux; stronger effect = lower value | hit rate 40% among 2,400 | AID 651747;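 active = thallium flux ratio, averaged over three wells, more than 5 SD below the buffer control mean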;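 note: host cells are CHO cells without KCNK3 induction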
A number is an active result; - = inactive; . = no result shown. Hits are enriched below; roughly 4.1% of the tested compounds scored in any of these assays.

SMILES	hERG protect	KCNQ1 inh	KCNQ1 act	KCC2 mod	KCNK9 inh	KCNK3 inh	KCNK9 inh conf	Kir2-1 spec	KCNK9 uninduced	others
CC(C1CC1)N(Cc1ccccc1)C(=S)Nc1cccc(C(F)(F)F)c1 (stereo not drawn)	-	-	-	-	-13	-9.2	56%	-	39%	KCNK3 inh conf=125;KCNK3 uninduced=-
Cc1cccc2cc(CN(Cc3cccs3)Cc3nnnn3Cc3ccccc3)c(=O)[nH]c12	-	-	-	.	-13	-11	29%	-	28%	KCNK3 inh conf=88;KCNK3 uninduced=-
CCCCCNC(=O)Cc1ccc(S(=O)(=O)N2CCOCC2)s1	-	-	-	.	-	-	.	.	.
CCOc1cc(/C=N/Nc2cccc(C(=O)O)c2)ccc1OC(=O)c1ccccc1	-	-	-	-	-	-	-	-	-
COc1ccc(S(=O)(=O)N2CCCCCC2)cc1C(=O)N(C)Cc1ccc(C)cc1	-	-	-	.	-	-	-	-	-
CC(C)CN(CC(C)C)C1=N/C(=C\c2ccco2)C(=O)N1c1ccccc1	-	-	-	-	-9.8	-9.2	56%	-	46%	KCNK3 inh conf=125;KCNK3 uninduced=-
CC(C)N(C(=O)c1nn(C)c2c1CSc1ccccc1-2)C1CCCCC1	-	8	-	.	-10	-	34%	-	-
Cc1ccc(C)c(N2CCN(C(=O)c3cc(S(=O)(=O)N4CCOCC4)ccc3F)CC2)c1	-	-	-	-	-	-	-	-	-
CCOC(=O)c1cc(-c2ccccc2)sc1NC(=O)CSc1nnnn1C	-	-	-	.	-9.6	-11	54%	-	32%	KCNK3 inh conf=104;KCNK3 uninduced=-
O=C(Nc1cccc(NC(=O)c2c(F)cccc2F)n1)c1c(F)cccc1F	-	-	8	.	-11	-11	50%	-	30%	KCNK3 inh conf=101;KCNK3 uninduced=-
CCOc1ccc(OCCOCCOc2ccccc2Cl)cc1	-	-	-	-	-	-	-	-	-
COc1cccc(OC)c1C(=O)Nc1cccc(-c2nc3ccccc3[nH]2)c1	-	-	-	-	-13	-9.9	40%	-	-	KCNK3 inh conf=133;KCNK3 uninduced=0.12
NS(=O)(=O)c1ccc(NS(=O)(=O)c2ccc(NC(=S)Nc3ccccc3)cc2)cc1	-	-	-	-	-	-	.	.	.
O=C(Nc1ccc(F)cc1F)Nc1sccc1-c1nc2ccccc2s1	-	-	-	-	-11	-	50%	-	26%
COc1cc(NC(=O)c2ccccc2)c(OC)cc1NC(=O)CN1C(=O)NC2(CCCCC2C)C1=O (stereo not drawn)	.	.	.	.	.	-	.	.	.
Cc1cc(C(=O)CSc2nc3ccc(Cl)cc3[nH]2)c(C)n1Cc1ccco1	-	-	-	.	-	-9.7	-	-	-	KCNK3 inh conf=94;KCNK3 uninduced=-
O=C(Nc1cccc(NC(=O)c2ccccc2Cl)c1)c1cccs1	-	-	-	.	-13	-	57%	-	28%	KCNK3 inh conf=112;KCNK3 uninduced=-
O=C(COC(=O)c1c2c(nc3ccccc13)CCCC2)c1cccs1	-	-	-	-	-10	-12	54%	-	-	KCNK3 inh conf=138;KCNK3 uninduced=0.12
Cc1ccc(S(=O)(=O)N2CCN(C(=O)Cn3cnc4c3c(=O)n(C)c(=O)n4C)CC2)cc1C	.	.	.	.	.	-	.	.	.
CCOC(=O)c1c(S(=O)(=O)N2CCN(c3ccc(C(C)=O)cc3)CC2)c(C)n(C)c1C	-	-	-	.	-	-	.	.	.
COc1ccc(Nc2cccc3ccccc23)cc1	-	-	-	.	-	-	.	.	.
O=C(NCCS(=O)(=O)NC1CCCC1)c1ccccc1	-	-	-	.	-	-	.	.	.
O=C(CCNc1ccc(Cc2ccncc2)cc1)c1cccc([N+](=O)[O-])c1	-	-	-	-	-	-	.	.	.
CCN(CC)CCNc1nc(-c2ccco2)c2c(c1C#N)CC(C)(C)OC2	-	-	-	-	-	-	.	.	.
O=C(NNC(=O)c1cc2ccccc2[nH]1)OCc1ccccc1	.	.	.	.	.	-	.	.	.
SMILES	hERG protect	KCNQ1 inh	KCNQ1 act	KCC2 mod	KCNK9 inh	KCNK3 inh	KCNK9 inh conf	Kir2-1 spec	KCNK9 uninduced	others
COc1ccc(C)cc1NC(=O)c1cccc(C(=O)Nc2cc(C)ccc2OC)n1	-	-	-	.	-16	-	61%	-	32%	KCNK3 inh conf=107;KCNK3 uninduced=-
O=C(CCc1nc2ccccc2s1)OCc1ccccc1	-	-	-	-	-	-	-	-	-
O=C(CSc1nc2ccc(Cl)cc2[nH]1)NCc1ccco1	-	-	-	-	-	-	.	.	.
CCC1CCCCN1S(=O)(=O)c1ccc(NC(=O)c2cccs2)cc1 (stereo not drawn)	-	-	-	-	-8.3	-11	52%	-	28%	KCNK3 inh conf=107;KCNK3 uninduced=-
CCn1c(=O)c2ccccc2n(Cc2cccc([N+](=O)[O-])c2)c1=O	-	-	-	.	-	-	.	.	.
Cc1ccc(NC2CCCN(C(=O)c3cccs3)C2)cc1C (stereo not drawn)	-	-	-	.	-	-	-	-	-
CSc1nc(Cl)c(Cc2ccc(OC(C)C)cc2)c(N(C)C)n1	-	-	-	-	-8.4	-8.8	-	-	38%	KCNK3 inh conf=134;KCNK3 uninduced=0.13
O=C(O)c1cccc(N2C(=O)C3C4C=CC(C4=C(c4ccccc4)c4ccccc4)C3C2=O)c1 (stereo not drawn)	-	-	-	-	-	-	-	-	-
O=C(N/N=C/c1ccc(N2CCOCC2)cc1)c1ccccc1OCCOc1ccccc1	-	7	-	-	-12	-11	30%	-	26%	KCNK3 inh conf=101;KCNK3 uninduced=-
CCOc1ccc(NS(=O)(=O)c2ccc(C(=O)N3CCCCCC3)cc2)cc1	-	-	-	.	-	-	-	-	-
Cc1ccc(NS(=O)(=O)c2cccc3nsnc23)cc1[N+](=O)[O-]	-	-	-	.	-	-	.	.	.
COC(=O)c1sccc1NC(=O)Nc1ccc(F)cc1F	-	-	-	.	-	-	.	.	.
O=C(Nc1cccc(-c2nnc(-c3ccccc3)o2)c1)C1CCCCC1	-	-	-	-	-8.8	-11	34%	-	30%	KCNK3 inh conf=96;KCNK3 uninduced=-
Cc1cccc(-c2nnc(-c3cccc(NC(=O)Cc4cccs4)c3)o2)c1	-	-	-	-	-17	-16	54%	-	30%	KCNK3 inh conf=148;KCNK3 uninduced=0.14
